Measured values as given in ChEMBL document CHEMBL1926535, “Novel pyridopyrazine and pyrimidothiazine derivatives as FtsZ inhibitors” (Bioorg Med Chem, 2011).
Converted amounts (≈) assume the structure as drawn.

Key:
[1] = test system: Mycobacterium tuberculosis; assay: Antituberculosis activity against Mycobacterium tuberculosis H37Ra ATCC 25177 after 6 days using alamar blue dye by broth microdilution assay; type: functional; conditions: H37Ra ATCC 25177, 144 h
In short: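 Strain H37Ra in a colorimetric Alamar blue broth microdilution assay using duplicate two-fold serial dilutions of drug.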

[2] = test system: Mycobacterium tuberculosis; assay: Antituberculosis activity against Mycobacterium tuberculosis H37Rv ATCC 27294 after 7 days using alamar blue assay; type: functional; conditions: 168 h
In short: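 Strain H37Rv growth measured over a 10-point dose-response curve. IC90, the concentration inhibiting bacterial growth by 90%, is extrapolated from the curve.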

Vero = assay: Cytotoxicity against african green monkey Vero cells after 72 hrs by celltiter-glo assay; type: cell-based; conditions: chlorocebus sabaeus
In short: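 Vero cells grown in culture with compound across a 10-point dose-response curve. CC50 is extrapolated as the concentration that inhibits cell growth by 50%. Each compound was assayed at least three times.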

[3] = target: T1, Cell division protein FtsZ (Mycobacterium tuberculosis, UniProt P9WN95); assay: Inhibition of Mycobacterium tuberculosis FtsZ polymerization expressed in Escherichia coli by light scattering assay
T1 sequence (P9WN95 whole entry): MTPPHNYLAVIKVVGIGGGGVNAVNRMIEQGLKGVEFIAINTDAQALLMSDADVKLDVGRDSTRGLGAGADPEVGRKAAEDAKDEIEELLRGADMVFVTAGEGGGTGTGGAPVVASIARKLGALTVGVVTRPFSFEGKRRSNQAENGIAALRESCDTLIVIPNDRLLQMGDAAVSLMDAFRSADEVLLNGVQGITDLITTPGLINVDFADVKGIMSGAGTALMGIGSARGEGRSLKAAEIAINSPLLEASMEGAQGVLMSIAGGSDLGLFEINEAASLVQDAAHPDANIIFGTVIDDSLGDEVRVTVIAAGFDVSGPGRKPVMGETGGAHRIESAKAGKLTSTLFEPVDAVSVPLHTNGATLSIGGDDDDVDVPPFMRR
In short: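 Mtb FtsZ polymerization assay with each compound run at least three times. IC50 is the concentration that inhibits polymerization by 50%, reported as mean ± standard deviation.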

[4] = Inhibition of purified bovine tubulin polymerization by light scattering assay; set-up: species or system Bos taurus
In short: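 Tubulin polymerization assay. IC50 is the concentration that inhibits polymerization by 50%. Each compound was analyzed at least three times, reported as mean ± standard deviation.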

[5] = target: T2, Cell division protein FtsZ (Mycobacterium tuberculosis) (UniProt P9WN95); assay: Inhibition of Mycobacterium tuberculosis FtsZ polymerization expressed in Escherichia coli at 100 uM by light scattering assay
T2 sequence (whole entry): T1 sequence (P9WN95 whole entry)

[6] = test system: Mycobacterium tuberculosis; assay: Antitubercular activity against Mycobacterium tuberculosis infected in interferon-gamma-gene-disrupted C57BL/6 mouse model assessed as reduction in bacterial load in lung at 10 mg/kg, po administered daily measured after 9 days; type: functional
In short: (§1)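 Interferon-γ gene-disrupted C57BL/6 (GKO) mice infected with M. tuberculosis. Compound given at 10 mg/kg in 0.5% methyl cellulose by daily gavage for 9 days. Read-out is the reduction in bacterial load (Log10 CFU) in lungs or spleen versus untreated controls, with significance judged by P value (0.05 threshold).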

[7] = test system: Mycobacterium tuberculosis; assay: Antitubercular activity against Mycobacterium tuberculosis infected in interferon-gamma-gene-disrupted C57BL/6 mouse model assessed as reduction in bacterial load in spleen at 10 mg/kg, po administered daily measured after 9 days; type: functional; in short: as §1
Bos taurus = species on record: Bos taurus; assay: Inhibition of purified bovine tubulin polymerization at 100 uM by light scattering assay
Mus musculus [8] = assay: Toxicity in C57BL/6 mouse model assessed as lethality at 300 mg/kg administered via gavage; type: organism-based; set-up: dose 300 mg/kg; conditions: in vivo, po
In short: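 Acute maximum tolerated dose study in C57BL/6 mice. Escalating doses up to 300 mg/kg were given daily for 3 days by gavage in 0.5% methyl cellulose, and doses were scaled back if mortality or adverse effects appeared.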

Mus musculus [9] = assay: Toxicity in C57BL/6 mouse model assessed as adverse event at 100 mg/kg administered via gavage; type: organism-based; set-up: dose 100 mg/kg; conditions: in vivo, po
In short: (§2)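 Acute maximum tolerated dose study in C57BL/6 mice. Escalating oral gavage doses up to 300 mg/kg were given daily for 3 days, formulated in 0.5% methyl cellulose. Dosage was scaled back if mortality or adverse effects were observed.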

Mus musculus [10] = assay: Toxicity in C57BL/6 mouse model assessed as adverse event at 30 mg/kg administered via gavage; type: organism-based; set-up: dose 30 mg/kg; conditions: in vivo, po; in short: as §2
[11] = test system: Mycobacterium tuberculosis; assay: Antitubercular activity against Mycobacterium tuberculosis infected in interferon-gamma-gene-disrupted C57BL/6 mouse model assessed as reduction in bacterial load in lung at 10 mg/kg, po administered daily; type: functional; in short: as §1
[12] = test system: Mycobacterium tuberculosis; assay: Antitubercular activity against Mycobacterium tuberculosis infected in interferon-gamma-gene-disrupted C57BL/6 mouse model assessed as reduction in bacterial load in spleen at 10 mg/kg, po administered daily; type: functional; in short: as §1

SMILES	MIC [1] [µM]	IC90 [2] [µM]	CC50 (Vero) [µM]	IC50 [3] [µM]	IC50 [4] [µM]	inhibition [5] [%]	log10cfu [6]	log10cfu [7]	inhibition (Bos taurus) [%]	Activity (Mus musculus [8])	Activity (Mus musculus [9])	Activity (Mus musculus [10])	log10cfu [11]	log10cfu [12]
CCN(CC)CCCC(C)Nc1cc(N)nc2nc(-c3cccs3)c(-c3cccs3)nc12 (stereo not given)	17 (≈ 7.93 µg/mL)	4.1	5.9	29.5	> 100	–	–	–	–	–	–	–	–	–
CCOC(=O)Nc1cc(NCCN(C)C)c2nc(-c3ccco3)c(-c3ccco3)nc2n1	≤ 7	29	37	34.1	> 100	–	–	–	–	–	–	–	–	–
CCOC(=O)Nc1cc(NC(C)CCCN(CC)CC)c2nc(CC)c(CC)nc2n1 (stereo not given)	> 290	> 50	> 40	> 100	> 100	–	–	–	–	–	–	–	–	–
CCOC(=O)Nc1cc(NCCN(CC)CC)c2nc(-c3ccco3)c(-c3ccco3)nc2n1	8.7 (≈ 4.04 µg/mL)	> 100	5.5	34.8	> 100	–	–	–	–	–	–	–	–	–
CCOC(=O)Nc1cc(NC(C)CCCN(CC)CC)c2nc(C)c(C)nc2n1 (stereo not given)	> 290	> 100	> 40	> 100	> 100	–	–	–	–	–	–	–	–	–
CCOC(=O)Nc1cc(NCCN(CC)CC)c2nc(-c3ccccc3)c(-c3ccccc3)nc2n1	1.7 (≈ 0.824 µg/mL)	0.38	2.7	–	> 100	59	–	–	–	–	–	–	–	–
CCOC(=O)Nc1cc(NC(C)CCCN(CC)CC)c2nc(-c3cccs3)c(-c3cccs3)nc2n1 (stereo not given)	0.43 (≈ 0.232 µg/mL)	< 0.19	> 40	34.3	> 100	–	0.51	0.58	–	–	–	–	–	–
CCOC(=O)Nc1cc(NCCN(C)C)c2nc(-c3ccccc3)c(-c3ccccc3)nc2n1	≤ 7.6	< 0.19	0.7	54.6	> 100	–	–	–	–	–	–	–	–	–
CCOC(=O)Nc1cc(NCCN(C)C)c2nc(-c3cccs3)c(-c3cccs3)nc2n1	1.1 (≈ 0.515 µg/mL)	< 0.19	1.6	27.3	> 100	–	–	–	–	–	–	–	–	–
CCOC(=O)Nc1nc(NC(C)CCCN(CC)CC)c2nc(-c3ccccc3)c(-c3ccccc3)nc2n1 (stereo not given)	3.8 (≈ 2.01 µg/mL)	1.9	–	38.1	–	–	–	–	24	–	–	–	–	–
CCOC(=O)Nc1cc(NC(C)CCCN(CC)CC)c2nc(-c3ccco3)c(-c3ccco3)nc2n1 (stereo not given)	3.6 (≈ 1.82 µg/mL)	7	> 40	26.8	> 100	–	–	–	–	–	–	–	–	–
CCOC(=O)Nc1cc(NC(C)CCCN(CC)CC)c2nc(-c3ccccn3)c(-c3ccccn3)nc2n1 (stereo not given)	54 (≈ 28.5 µg/mL)	> 100	> 40	45.7	> 100	–	–	–	–	–	–	–	–	–
CCOC(=O)Nc1nc(NC(C)CCCN(CC)CC)c2c(n1)SC(c1ccccc1)C(c1ccccc1)=N2 (stereo not given)	49 (≈ 26.8 µg/mL)	21.7	> 40	46	> 100	–	–	–	–	–	–	–	–	–
CCOC(=O)Nc1nc(NCCCCN(CC)CC)c2c(n1)SC(c1ccccc1)C(c1ccccc1)=N2 (stereo not given)	52 (≈ 27.7 µg/mL)	18	> 40	46.2	69.7	–	–	–	–	–	–	–	–	–
CCOC(=O)Nc1cc(NCCCCN(CC)CC)c2nc(-c3cccs3)c(-c3cccs3)nc2n1	0.23 (≈ 0.121 µg/mL)	> 100	> 40	–	> 100	64	–	–	–	–	–	–	–	–
CCOC(=O)Nc1cc(NCCN(CC)CC)c2nc(-c3cccs3)c(-c3cccs3)nc2n1	≤ 7.9	0.92	6.3	21	> 100	–	–	–	–	–	–	–	–	–
CCOC(=O)Nc1cc(NC(C)CCCN(CC)CC)c2nc(-c3ccccc3)c(-c3ccccc3)nc2n1 (stereo not given)	0.47 (≈ 0.248 µg/mL)	< 0.19	–	34.2	> 100	–	–	–	–	Toxic	Toxic	Toxic	0.86	0.5
CCOC(=O)Nc1cc(NCCCCN(CC)CC)c2nc(-c3ccccc3)c(-c3ccccc3)nc2n1	0.24 (≈ 0.123 µg/mL)	< 0.19	1.8	52	–	–	–	–	40	–	–	–	–	–
CCOC(=O)Nc1cc(NCCCCN(CC)CC)c2nc(-c3ccco3)c(-c3ccco3)nc2n1	3.6 (≈ 1.77 µg/mL)	> 100	> 40	16.4	41	–	–	–	–	–	–	–	–	–
CCN(CC)CCCC(C)Nc1cc(N)nc2nc(-c3ccco3)c(-c3ccco3)nc12 (stereo not given)	150 (≈ 65.2 µg/mL)	> 100	14	18.6	> 100	–	–	–	–	–	–	–	–	–
